Active and inactive are the calls of the source. The rule behind the calls is not given here.
Tests used:
[1] = target: Serine/threonine-protein kinase pim-1 (Homo sapiens, UniProt P11309); experiment: Inhibition of human recombinant Pim1
Method in brief: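 Kinase assayed in buffer C (25 mM Mops pH 7.2, 60 mM beta-glycerophosphate, 30 mM p-nitrophenylphosphate, 15 mM MgCl2, 5 mM EGTA, 1 mM DTT, 0.1 mM vanadate) with 1 mg/mL histone H1. DMSO controls.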

[2] = target: Dual specificity protein kinase CLK1 (Mus musculus, UniProt P22518); experiment: Inhibition of mouse recombinant GST-tagged CLK1 using GRSRSRSRSRSR as substrate
Method in brief: (§1)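 Mouse GST-fusion CLK1 or CLK3 expressed in E. coli. Assay buffer A (Tris-HCl pH 7.5, MgCl2, EGTA, DTT, heparin) plus 0.15 mg/mL BSA. RS peptide 1 μg/assay, 15 μM ATP final, 30 C. Blank subtracted; activity expressed as percent of activity without inhibitor. DMSO controls. Concentration range up to 10 μM.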

Sus scrofa = species on record: Sus scrofa; experiment: Inhibition of pig brain CK1 delta/epsilon using RRKHAAIGpSAYSITA as substrate at 10 uM
Method in brief: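 Native CK1δ/ε from porcine brain, assayed in 3-fold diluted buffer C with 25 μM CKS peptide substrate. 15 μM ATP final, 30 C. Activity is percent of uninhibited control after blank subtraction, with DMSO controls. Inhibitor tested over a range of concentrations up to 10 μM.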

[3] = target: Dual specificity tyrosine-phosphorylation-regulated kinase 1A (Rattus norvegicus, UniProt Q63470); experiment: Inhibition of rat recombinant GST-tagged DYRK1A using KKISGRLSPIMTEQ as substrate and [gamma32]-ATP after 30 mins by scintillation counting
Method in brief: (§2)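 GST fusion kinases expressed in E. coli and purified on glutathione-agarose; DYRK1A is rat, DYRK2 is human. Assay buffer A (25 mM Tris-HCl pH 7.5, 10 mM MgCl2, 1 mM EGTA, 1 mM DTT, 50 μg/mL heparin) plus 0.15 mg/mL BSA. Product captured on P81 paper, washed in 1% phosphoric acid, scintillation counted. Activity expressed as percent of uninhibited control.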

[4] = target: T1, Dual specificity tyrosine-phosphorylation-regulated kinase 2 (Homo sapiens, UniProt Q92630); experiment: Inhibition of human recombinant GST-tagged DYRK2 using KKISGRLSPIMTEQ as substrate and [gamma32]-ATP after 30 mins by scintillation counting; method in brief: as §2
T1 sequence (Q92630 whole entry): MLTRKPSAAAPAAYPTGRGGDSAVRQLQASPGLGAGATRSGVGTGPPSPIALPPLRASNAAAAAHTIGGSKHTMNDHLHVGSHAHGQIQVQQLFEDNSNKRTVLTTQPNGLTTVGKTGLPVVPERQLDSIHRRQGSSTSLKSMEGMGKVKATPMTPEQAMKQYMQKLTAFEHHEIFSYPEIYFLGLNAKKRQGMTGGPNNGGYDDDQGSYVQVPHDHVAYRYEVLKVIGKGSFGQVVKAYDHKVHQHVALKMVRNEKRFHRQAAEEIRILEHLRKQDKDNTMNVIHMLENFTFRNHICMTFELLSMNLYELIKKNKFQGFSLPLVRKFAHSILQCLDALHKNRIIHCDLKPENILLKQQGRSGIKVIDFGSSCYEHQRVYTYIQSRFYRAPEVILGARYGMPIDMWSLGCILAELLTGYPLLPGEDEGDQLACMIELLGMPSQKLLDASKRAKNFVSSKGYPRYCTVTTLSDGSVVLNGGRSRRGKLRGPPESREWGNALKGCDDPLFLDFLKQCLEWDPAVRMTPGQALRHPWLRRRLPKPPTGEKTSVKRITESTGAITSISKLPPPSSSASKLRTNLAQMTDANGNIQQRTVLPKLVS

[5] = target: Dual specificity protein kinase CLK3 (Mus musculus, UniProt O35492); experiment: Inhibition of mouse recombinant GST-tagged CLK3 using GRSRSRSRSRSR as substrate; method in brief: as §1
[6] = target: Glycogen synthase kinase-3 alpha/beta (Sus scrofa); experiment: Inhibition of pig brain GSK-3alpha/beta
[7] = system: Cyclin-dependent kinase 5/p25 (Homo sapiens); experiment: Inhibition of human recombinant CDK5/p25 at 10 uM

Chain of Dual specificity protein kinase CLK1 (P22518 whole entry, the tested form may be a part): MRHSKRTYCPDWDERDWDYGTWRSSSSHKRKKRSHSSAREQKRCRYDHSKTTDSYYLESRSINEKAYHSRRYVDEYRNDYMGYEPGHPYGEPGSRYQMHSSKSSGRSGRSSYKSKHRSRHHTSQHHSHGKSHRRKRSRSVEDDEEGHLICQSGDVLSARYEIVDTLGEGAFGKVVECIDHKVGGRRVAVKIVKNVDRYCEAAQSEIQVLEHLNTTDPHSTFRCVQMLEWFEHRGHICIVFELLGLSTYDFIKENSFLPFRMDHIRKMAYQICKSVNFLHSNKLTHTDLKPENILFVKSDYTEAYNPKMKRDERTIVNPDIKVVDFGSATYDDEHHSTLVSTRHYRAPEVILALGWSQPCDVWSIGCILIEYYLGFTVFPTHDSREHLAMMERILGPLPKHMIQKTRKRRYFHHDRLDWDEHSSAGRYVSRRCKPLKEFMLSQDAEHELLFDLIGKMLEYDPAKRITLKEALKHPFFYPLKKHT
Chain of Dual specificity protein kinase CLK3 (O35492 whole entry): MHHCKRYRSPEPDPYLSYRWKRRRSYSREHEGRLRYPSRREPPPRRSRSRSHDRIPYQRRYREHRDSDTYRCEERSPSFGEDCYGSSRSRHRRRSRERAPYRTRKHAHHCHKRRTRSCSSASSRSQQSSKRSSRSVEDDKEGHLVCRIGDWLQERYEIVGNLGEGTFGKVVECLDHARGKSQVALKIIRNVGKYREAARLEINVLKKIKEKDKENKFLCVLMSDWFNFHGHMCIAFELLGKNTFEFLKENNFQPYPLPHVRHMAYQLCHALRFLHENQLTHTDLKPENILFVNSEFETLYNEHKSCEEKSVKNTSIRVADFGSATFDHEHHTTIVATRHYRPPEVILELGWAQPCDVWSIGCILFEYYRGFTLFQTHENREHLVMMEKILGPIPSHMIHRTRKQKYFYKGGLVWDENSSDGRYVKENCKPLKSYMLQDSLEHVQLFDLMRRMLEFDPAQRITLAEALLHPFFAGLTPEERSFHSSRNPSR
Chain of Serine/threonine-protein kinase pim-1 (P11309 whole entry): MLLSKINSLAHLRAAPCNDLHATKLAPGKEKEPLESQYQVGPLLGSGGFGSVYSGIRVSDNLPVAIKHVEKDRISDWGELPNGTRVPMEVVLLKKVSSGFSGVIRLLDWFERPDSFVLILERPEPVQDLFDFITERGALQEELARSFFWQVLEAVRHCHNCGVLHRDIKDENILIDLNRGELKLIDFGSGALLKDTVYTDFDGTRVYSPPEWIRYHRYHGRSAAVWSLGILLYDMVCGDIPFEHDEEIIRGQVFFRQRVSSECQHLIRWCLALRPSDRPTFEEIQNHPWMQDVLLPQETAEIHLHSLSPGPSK

SMILES | IC50 [1] | IC50 [2] | inhibition (Sus scrofa) | IC50 [3] | IC50 [4] | IC50 [5] | IC50 [6] | inhibition [7]
COCCNC1=N/C(=C\c2ccc3c(c2)OCO3)C(=O)N1C | > 10000 nM | 73 nM | inactive | 570 nM | 770 nM | 3100 nM |  | 
O=C1NC(Nc2ccc3c(c2)OCCO3)=N/C1=C\c1ccc2c(c1)OCO2 | > 10000 nM | 320 nM | inactive | 170 nM | 110 nM | > 10000 nM | > 10000 nM | inactive
CC(C)NC1=N/C(=C\c2ccc3c(c2)OCO3)C(=O)N1C | 4000 nM | 260 nM | inactive | 390 nM | 530 nM | 2000 nM |  | 
O=C1NC(NCC2CC2)=N/C1=C\c1ccc2c(c1)OCO2 | 1500 nM | 83 nM | inactive | 100 nM | 47 nM | 610 nM | 4700 nM | inactive
CCNC1=N/C(=C\c2ccc3c(c2)OCO3)C(=O)N1 | 3100 nM | 400 nM | inactive | 410 nM | 160 nM | 3700 nM | 2400 nM | inactive
CN1C(=O)/C(=C/c2ccc3c(c2)OCO3)N=C1NCc1ccc2c(c1)OCO2 | 590 nM | 230 nM | inactive | 3200 nM | 3300 nM | > 10000 nM |  | 
CC(=O)NC1=N/C(=C\c2ccc3c(c2)OCO3)C(=O)N1C | > 10000 nM | 2400 nM | inactive | 3100 nM | 5100 nM | > 10000 nM |  | 
CN1C(=O)/C(=C/c2ccc3c(c2)OCO3)N=C1Nc1ccc2c(c1)OCO2 | > 10000 nM | 160 nM | inactive | 400 nM | 100 nM | > 10000 nM | 5800 nM | inactive
C=CCNC1=N/C(=C\c2ccc3c(c2)OCO3)C(=O)N1C | 4200 nM | 200 nM | inactive | 440 nM | 620 nM | 880 nM | 1600 nM | inactive
CN1C(=O)/C(=C/c2ccc3c(c2)OCO3)N=C1Nc1ccccc1 | 2600 nM | 84 nM | inactive | 310 nM | 460 nM | 4600 nM |  | 
CCNC1=N/C(=C\c2ccc3c(c2)OCO3)C(=O)N1C | 7200 nM | 170 nM | inactive | 580 nM | 640 nM | 2100 nM | 16000 nM | inactive
CN1C(=O)/C(=C/c2ccc3c(c2)OCO3)N=C1Nc1ccc(O)cc1 | 4000 nM | 1000 nM | inactive | 440 nM | 1100 nM | 3900 nM |  | 
CN1C(=O)/C(=C/c2ccc3c(c2)OCO3)N=C1NCc1ccccc1 | 3700 nM | 200 nM | inactive | 380 nM | 560 nM | 940 nM | > 10000 nM | inactive
CCCNC1=N/C(=C\c2ccc3c(c2)OCO3)C(=O)N1C | 4500 nM | 310 nM | inactive | 540 nM | 550 nM | 1200 nM |  | 
O=C1NC(Nc2ccc3c(c2)OCO3)=N/C1=C\c1ccc2c(c1)OCO2 | 5000 nM | 170 nM | inactive | 66 nM | 40 nM | 360 nM |  | 
CN1C(=O)/C(=C/c2ccc3c(c2)OCO3)N=C1NCCCO | 6500 nM | 233 nM | inactive | 280 nM | 470 nM | 3900 nM |  | 
CC(C)CCNC1=N/C(=C\c2ccc3c(c2)OCO3)C(=O)N1C | 2100 nM | 160 nM | inactive | 460 nM | 560 nM | 960 nM | 2000 nM | inactive
O=C1NC(Nc2ccc(O)cc2)=N/C1=C\c1ccc2c(c1)OCO2 | 1200 nM | 60 nM | inactive | 96 nM | 60 nM | 520 nM |  | 
CN1C(=O)/C(=C/c2ccc3c(c2)OCO3)N=C1NC1CCCC1 | 300 nM | 140 nM | inactive | 3700 nM | 6000 nM | > 10000 nM |  | 
CN1C(=O)/C(=C/c2ccc3c(c2)OCO3)N=C1NCCCCCO | 6100 nM | 140 nM | inactive | 2100 nM | 2000 nM | 7000 nM |  | 
COc1ccc(NC2=N/C(=C\c3ccc4c(c3)OCO4)C(=O)N2C)cc1 | 4100 nM | 450 nM | inactive | 240 nM | 510 nM | > 10000 nM | 700 nM | inactive
CN1C(=O)/C(=C/c2ccc3c(c2)OCO3)N=C1NCCN1CCOCC1 | 6200 nM | 80 nM | inactive | 1200 nM | 1600 nM | 8000 nM | 4000 nM | inactive
CC(C)CNC1=N/C(=C\c2ccc3c(c2)OCO3)C(=O)N1C | 2000 nM | 120 nM | inactive | 170 nM | 210 nM | 900 nM | 3100 nM | inactive
CNC1=N/C(=C\c2ccc3c(c2)OCO3)C(=O)N1C | 3500 nM | 770 nM | inactive | 2100 nM | 2200 nM | 3200 nM |  | 
COc1ccc(NC2=N/C(=C\c3ccc4c(c3)OCO4)C(=O)N2)cc1 | > 10000 nM | 830 nM | inactive | 110 nM | 80 nM | 10000 nM |  | 
CN1C(=O)/C(=C/c2ccc3c(c2)OCO3)N=C1NCCO | > 10000 nM | 120 nM | inactive | 7000 nM | 10000 nM | > 10000 nM | 1300 nM | inactive
Cc1ccc(NC2=N/C(=C\c3ccc4c(c3)OCO4)C(=O)N2)cc1 | 9000 nM | 320 nM | inactive | 170 nM | 61 nM | > 10000 nM |  | 
CN1C(=O)/C(=C/c2ccc3c(c2)OCO3)N=C1NCCN | 3100 nM | 190 nM | inactive | 910 nM | 710 nM | 5000 nM | 910 nM | inactive
CCCCNC1=N/C(=C\c2ccc3c(c2)OCO3)C(=O)N1C | 4600 nM | 130 nM | inactive | 500 nM | 610 nM | 1100 nM |  | 

— ChEMBL document CHEMBL1800025 (J Med Chem, 2011)
